Test results published in ChEMBL document CHEMBL4138193, “Novel indole and triazole based hybrid molecules exhibit potent anti-adipogenic and antidyslipidemic activity by activating Wnt3a/β-catenin pathway” (Eur J Med Chem, 2018).
Active and inactive are the calls of the source. No cut-off for these calls is given here.

Assays:
Syrian golden hamster [1] = assay: Induction of reverse cholestrol transport in high fat diet-induced dyslipidemia Syrian Golden hamster model assessed as increase in LXR1alpha mRNA expression in liver at 100 mg/kg, po administered for 1 week by qRT-PCR analysis; format: functional, organism-based; conditions: Mesocricetus auratus
Mus musculus [2] = organism: Mus musculus; assay: Activation of Wnt3a/beta-catenin in mouse 3T3L1 cells assessed as down-regulation of C/EBPalpha mRNA expression at 20 uM by qRT-PCR analysis; format: cell-based
How it was run: (§1)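 3T3-L1 cells differentiated with IBMX/dexamethasone/insulin media with or without 20 µM compound over the differentiation period. RNA extracted with TRIZOL, 500 ng reverse-transcribed to cDNA, then quantitative real-time PCR. Three independent experiments run in triplicate, mean ± SD, one-way ANOVA with Bonferroni posttest.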

Mus musculus [3] = organism: Mus musculus; assay: Activation of Wnt3a/beta-catenin in differentiated mouse 3T3L1 cells assessed as down-regulation of PPARgamma protein expression at 20 uM after 16 to 24 hrs by Western blot analysis
How it was run: (§2)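 3T3-L1 preadipocytes grown to confluence in high-glucose DMEM/10% FBS, then given differentiation media (0.5 mM IBMX, 5 µg/ml insulin, 250 nM dexamethasone) with or without 20 µM compound. Protein isolated at set time points, lysed with protease/phosphatase inhibitors, BCA-quantified, resolved by 8–12% SDS-PAGE, immunoblotted with ECL detection. β-actin loading control, densitometry normalized to actin, n=3.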

Mus musculus [4] = organism: Mus musculus; assay: Activation of Wnt3a/beta-catenin in mouse 3T3L1 cells assessed as increase in SIRT1 mRNA expression at 20 uM by qRT-PCR analysis; format: cell-based; how it was run: as §1
C3H 10T1/2 [5] = assay: Anti-adipogenic activity in mouse C3H10T1/2 cells assessed as reduction in lipid accumulation at early differentiation stage at 20 uM measured up to 3 days by Oil Red O absorbance method; format: functional, cell-based
How it was run: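 3T3-L1 or C3H10T1/2 cells given 20 µM compound with differentiation media for different time periods. Oil red O stain extracted from accumulated lipid with isopropanol and absorbance read at 492 nm. n=3, mean ± SD, Student t test against MDI+ group.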

3T3-L1 [6] = assay: Anti-adipogenic activity in mouse 3T3L1 cells assessed as reduction in lipid accumulation at 20 uM measured up to 7 days by Oil Red O staining based leica microscopy; format: functional, cell-based
How it was run: (§3)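 3T3-L1 or C3H10T1/2 cells given 20 µM compound in differentiation media for varied time periods, then stained with Oil red O. Imaged by microscopy at 10x, representative of three independent experiments.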

Syrian golden hamster [7] = assay: Anti-dyslipidemic activity in high fat diet-induced dyslipidemia Syrian Golden hamster model assessed as reduction in serum total cholesterol levels at 100 mg/kg, po administered for 1 week followed by overnight fasting post last dose by clinical bio-analyzer analysis; format: functional, organism-based; conditions: Mesocricetus auratus
How it was run: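 Male Syrian Golden hamsters (8-10 weeks, 100-120 g), 4 per group, given 45% kCal high fat diet for 4 days, then HFD plus oral dosing in 0.5% w/v NaCMC for one week. After an overnight fast, blood was taken from the retro-orbital plexus under anesthesia and serum was analysed on a clinical bio-analyzer. Mean ± SEM; one-way ANOVA with Bonferroni post-test.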

C3H 10T1/2 [8] = assay: Anti-adipogenic activity in mouse C3H10T1/2 cells assessed as reduction in lipid accumulation at early differentiation stage at 20 uM measured up to 3 days by Oil Red O staining based leica microscopy; format: functional, cell-based; how it was run: as §3
Mus musculus [9] = organism: Mus musculus; assay: Activation of Wnt3a/beta-catenin in differentiated mouse 3T3L1 cells assessed as down-regulation of C/EBPalpha protein expression at 20 uM after 16 to 24 hrs by Western blot analysis; how it was run: as §2
3T3-L1 [10] = assay: Anti-adipogenic activity in mouse 3T3L1 pre-adipocytes in differentiation media assessed as reduction in lipid accumulation at 20 uM after 20 mins in presence of beta-catenin/TCF complex inhibitor FH353 by Oil Red O staining based microscopic method; format: functional, cell-based
How it was run: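 3T3-L1 adipocytes given 20 µM compound with or without 10 µM FH353 in differentiation media, then Oil red O stained. Imaged at 20x and 40x, representative of three independent experiments.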

Syrian golden hamster [11] = assay: Induction of reverse cholestrol transport in high fat diet-induced dyslipidemia Syrian Golden hamster model assessed as reduction in eWAT to body weight ratio at 100 mg/kg, po administered for 1 week; format: functional, organism-based; conditions: Mesocricetus auratus
How it was run: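 Male Syrian Golden hamsters on 45% kCal HFD, dosed 100 mg/kg p.o. in 0.5% NaCMC for one week, 4 per group. Food intake and body weight recorded daily. At the end, animals were saline-perfused and liver and eWAT were excised and weighed. Paraffin sections stained with H&E and imaged at 20x.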

C3H 10T1/2 [12] = assay: Anti-adipogenic activity in mouse differentiated C3H10T1/2 cells assessed as reduction in lipid accumulation at 5 to 20 uM after 20 mins by Oil Red O staining based microscopic method; format: functional, cell-based
How it was run: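 C3H10T1/2 or hMSC adipocytes differentiated alongside 5, 10 or 20 µM compound in differentiation media, stained with Oil red O. Images taken by bright-field microscopy at 10x and 20x, representative of three independent experiments.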

Mus musculus [13] = organism: Mus musculus; assay: Activation of Wnt3a/beta-catenin in mouse 3T3L1 cells assessed as down-regulation of AP2 expression at 20 uM after 2 to 6 days in presence of FH353 by Western blot analysis
Syrian golden hamster [14] = assay: Anti-atherosclerotic activity in high fat diet-induced dyslipidemia Syrian Golden hamster model assessed as reduction in atherogenic index by measuring serum triglycerides to HDL ratio at 100 mg/kg, po administered for 1 week followed by overnight fasting post last dose by clinical bio-analyzer analysis; format: functional, organism-based; conditions: Mesocricetus auratus
How it was run: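 Male Syrian golden hamsters (8–10 wk, 100–120 g), 4 per group, given 45% kcal HFD for 4 days, then 100 mg/kg p.o. in 0.5% NaCMC daily for one week alongside HFD. Blood taken from retro-orbital plexus after overnight fast. TG, HDL, LDL, ALT, AST measured on a clinical bio-analyzer and NEFA by kit. Mean ± SEM, one-way ANOVA with Bonferroni.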

Syrian golden hamster [15] = assay: Induction of reverse cholestrol transport in high fat diet-induced dyslipidemia Syrian Golden hamster model assessed as decrease in CYP7A1 mRNA expression in liver at 100 mg/kg, po administered for 1 week by qRT-PCR analysis; format: functional, organism-based; conditions: Mesocricetus auratus
Syrian golden hamster [16] = assay: Induction of reverse cholestrol transport in high fat diet-induced dyslipidemia Syrian Golden hamster model assessed as increase in LCAT mRNA expression in liver at 100 mg/kg, po administered for 1 week by qRT-PCR analysis; format: functional, organism-based; conditions: Mesocricetus auratus
3T3-L1 [17] = assay: Upregulation of wnt3a mRNA expression in mouse 3T3L1 cells at 20 uM by qRT-PCR analysis; format: functional, cell-based
How it was run: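 3T3-L1 cells induced with MDI differentiation medium with or without 20 µM. RNA isolated with TRIzol and 500 ng reverse-transcribed to cDNA for real-time PCR. n=3 with triplicates, mean ± SD; one-way ANOVA with Bonferroni post-test.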

Activity (Mus musculus [3]): Active | Activity (Mus musculus [9]): Active
Structure (SMILES): Cc1ccc(S(=O)(=O)N(Cc2cn(Cc3cccc(F)c3F)nn2)Cc2cn(S(=O)(=O)c3ccc(C)cc3)c3ccccc23)cc1
Activity (Syrian golden hamster [1]): Active | Activity (Mus musculus [2]): Active | Activity (Mus musculus [4]): Active | Activity (C3H 10T1/2 [5]): Active | Activity (3T3-L1 [6]): Active | Activity (Syrian golden hamster [7]): Active | Activity (C3H 10T1/2 [8]): Active | Activity (3T3-L1 [10]): inactive | Activity (Syrian golden hamster [11]): Active | Activity (C3H 10T1/2 [12]): Active | Activity (Mus musculus [13]): inactive | Activity (Syrian golden hamster [14]): Active | Activity (Syrian golden hamster [15]): Active | Activity (Syrian golden hamster [16]): Active | Activity (3T3-L1 [17]): Active
